Compounds with a hit are over-represented: about 2.1% of the library has one in this group of screens.
Runt-SMMHC FRET: inhibitors of RUNX1 Runt–CBFb-SMMHC binding, primary screen, biochemical, FRET, Cerulean-Runt, Venus-CBFb-SMMHC, uHTS. 220,000 compounds, 0.74% hits. AID 1434, 2008. Cerulean-Runt/Venus-CBFb-SMMHC FRET ratio 530/480, 1 h. inhibition, % at 20 µM;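 active = mean inhibition across duplicate retests at 20 µM reaching about 50%, limit read from the data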;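 note: 0% = DMSO wells and 100% = wells with excess untagged CBFb-SMMHC; inhibitors lower the FRET ratio by blocking Runt binding to CBFb-SMMHC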
Target sequence (Q01196 whole entry, looked up): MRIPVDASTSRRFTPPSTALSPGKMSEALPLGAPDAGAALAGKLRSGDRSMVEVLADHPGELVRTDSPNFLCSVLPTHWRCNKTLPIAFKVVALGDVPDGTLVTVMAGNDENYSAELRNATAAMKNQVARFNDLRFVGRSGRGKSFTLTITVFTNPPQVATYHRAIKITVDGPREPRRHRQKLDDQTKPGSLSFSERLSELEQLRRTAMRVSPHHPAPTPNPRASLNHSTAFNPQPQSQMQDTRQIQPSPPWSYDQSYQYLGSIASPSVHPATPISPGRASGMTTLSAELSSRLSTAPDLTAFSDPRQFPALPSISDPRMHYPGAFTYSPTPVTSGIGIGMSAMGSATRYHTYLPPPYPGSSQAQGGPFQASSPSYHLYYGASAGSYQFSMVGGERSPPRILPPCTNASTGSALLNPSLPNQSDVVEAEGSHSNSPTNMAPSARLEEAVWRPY
Target sequence (Q13951 whole entry, looked up): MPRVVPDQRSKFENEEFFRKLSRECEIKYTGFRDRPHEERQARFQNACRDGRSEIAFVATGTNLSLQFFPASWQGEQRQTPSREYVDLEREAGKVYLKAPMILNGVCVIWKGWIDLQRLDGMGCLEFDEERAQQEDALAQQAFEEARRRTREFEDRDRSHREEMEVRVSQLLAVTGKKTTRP
Runt-CBFb FRET: inhibitors of RUNX1 Runt–CBFb binding, primary screen, biochemical, FRET, Cerulean-Runt, Venus-CBFb, uHTS; inhibition, % at 20 µM; 220,000 compounds, 0.46% hits; Cerulean-Runt/Venus-CBFb FRET ratio 530/480, 1 h;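 active = inhibition over about 50% at 20 µM in the single-dose screen, limit read from the data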;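 note: 0% = DMSO wells and 100% = excess unlabeled CBFb competitor control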
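Assay system: Cerulean-Runt domain / Medium: Tris 50 mM pH 7.5, KCl, K2SO4, 0.01% BSA / Timing: protein complex preformed 1 h, compound exposure 1 h, room temperature, dark / Measured by: FRET, excitation 422 nm, emission at 530 and 480 nm / Evaluation: loss of energy transfer signal / Control set: 5 µM unlabeled CBFb as full-inhibition high control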
RanGTP-Impb inh: inhibitors of RanGTP-importin-beta interaction, primary screen, biochemical, FRET, CFP-Ran, YFP-importin-beta, homogeneous; Ran GTPase (GTP-bound) - importin-beta complex; cell-free CFP-Ran/YFP-importin-beta FRET ratio; inhibition, % (test concentration not listed); 300,000 compounds, 1.1% hits; AID 2216, 2009;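 active = more than half of the replicate wells show a fall in the fluorescence ratio signal beyond about 16%, limit read from the data, passing the limit was not always enough; inconclusive = exactly half of the replicate wells pass the set limit; inactive = fewer than half of replicates pass the limit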;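 note: 0% = DMSO wells and 100% = Ran loaded with GDP instead of GTP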
KLK7 zymogen act: proKLK7 zymogen activators, primary screen, biochemical, fluorescence intensity | Kallikrein-7 (Homo sapiens), P49862 | purified proKLK7, EDANS-DABCYL substrate fluorescence; 100% is mature enzyme control, 0% vehicle | activation, % at 7 µM | 370,000 compounds, 0.9% hits | AID 652039, 2013;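 active = activation above the mean of all tested compounds plus 3 SD, computed per campaign excluding outliers beyond control limits, cut at about 13% in these data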
MEX-5 binding: MEX-5 zinc finger RNA-binding disruptors – biochemical, C. elegans, fluorescence polarization, MLPCN library, primary screen | AID 1832, 2009 | MEX-5/FITC-TCR2 RNA binding; stronger effect = lower value | 300,000 compounds, 0.38% hits | activity score (negative = inhibition of binding), % at 10 µM;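 active = inhibition past about -25% in most replicates, and total fluorescence under double the plate's negative control median, limit read from the data; inconclusive = replicates evenly split on the limit, or fluorescence at least double controls; inactive = too little inhibition in most replicates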;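 note: 0% = DMSO and -100% = 5 µM competing unlabeled TCR2 RNA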
Active calls of the source: *; ? = inconclusive; . = not tested or not shown.

SMILES	Runt-SMMHC FRET	Runt-CBFb FRET	RanGTP-Impb inh	KLK7 zymogen act	MEX-5 binding
O=c1[nH]c(=S)[nH]c2c1[C@H](CCc1cccc(Cl)c1)O[C@H](C1CCCC1)C2	.	.	.	0	.
Cc1cc2nn(-c3ccc(F)cc3)nc2cc1N	.	.	-3	2	-1
CN1CCN(C(=O)c2ccc3c(c2)NC(=O)/C(=C/c2ccccc2)S3)CC1	.	.	1	1	-1
CC(=Nc1cccc(C)c1)c1sc2ccccc2c1O	68*	33	26*	0	-4
O=[N+]([O-])c1ccc(/C=N/n2c(CO)nc3ccccc32)s1	-100	-4	-8	0	-35*
Cn1c(=O)c2cc(S(=O)(=O)NCCC(=O)NCc3ccccc3Cl)ccc2n(C)c1=O	-2	138*	-2	0	-2
CCCCOc1ccccc1C1C(C(=O)OC)=C(C)N(C)C(C)=C1C(=O)OC	-4	-2	-1	0	1
CCOc1ccc(N/C(=C(/C(Cl)=C(Cl)Cl)[N+](=O)[O-])n2cncn2)cc1	-28	-4	-42	.	-49*
Cc1nc2ccccc2n1/N=C/c1ccc([N+](=O)[O-])s1	-14	-2	?	1	-76*
COc1ccc(-c2nc(-c3ccccc3)nc(N3CCN(C)CC3)c2C#N)cc1	-3	-2	0	0	-1
Cc1cccc(C)c1Nc1ncnc(N)c1[N+](=O)[O-]	0	1	6	0	-11
COc1cccc(-c2nc(-c3ccc4c(c3)-c3ccccc3S4(=O)=O)c(-c3ccccc3)[nH]2)c1OC	.	-11	15*	-154	1
CN1CCCc2cc3c(C(F)(F)F)cc(=O)oc3nc21	42	12	132*	-25	?
O=C(O)c1ccc(Cl)c(S(=O)(=O)Nc2ccc3[nH]c(=O)[nH]c3c2)c1	-13	4	22*	-2	-5
CCOC(=O)/C=c1\s/c(=C\c2ccc3cc(OC)ccc3c2)c(=O)n1CC(=O)NCc1ccc2c(c1)OCO2	6	-180	4	-9	-31*
CC(C)OCCCn1c(=NC(=O)c2ccncc2)c(C#N)cc2c(=O)n3ccccc3nc21	46	10	57*	-1	-5
Cc1ccc(N(CC(=O)N/N=C/c2cc(C)n(-c3ccccc3)c2C)S(C)(=O)=O)c(C)c1	0	0	0	0	2
CC1=NN(c2ccc(Cl)c(C(=O)O)c2)C(=O)C1	-1	2	6	0	-2
COC(=O)C1CSc2[nH]c(=O)sc2C1c1ccccc1 (configuration not stated)	2	5	-5	1	-57*
CCn1c(/C=C/c2c(C)[nH]c3ccccc23)nc2ccccc2c1=O	59*	19	-26	-5	?
COc1cc(C(=O)NCCNc2nc3ccc(C)cc3cc2C#N)cc(OC)c1OC	.	.	81*	-1	-2
Cc1cc(C)nc(NN2C(=O)C=CC2=O)n1	.	.	7	.	-29*
Nc1cccc2nc3ccccc3cc12	58*	20	176*	.	2
Cn1c(=O)[nH]c2cc(Cl)cnc21	7	4	13	0	-32*
COc1cc(/C=C2/N=C(c3ccccc3)OC2=O)c(F)cc1OCc1ccccc1	.	.	-3	0	-60*

Screening results: PubChem, several laboratories
